B1: tRNA (parent)
chain: GUUCCGUUGGCGUAAUGGUAACGCGUCUCCCUCCUAAGGAGAAGACUGCGGGUUCGAGUCCCGUACGGAACG

Variants of: B1
Assay: yeast fitness, log relative to wild type (ln ratio); higher = fitter; tRNA-Arg(CCU), competitive growth, 37 C, 1 M NaCl
How it was run: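 Genotype fitness is expressed as the natural log of its generations over those of the wild type. Each pool of the tRNA-Arg(CCU) variant library, carried on a HIS3 centromeric plasmid in BY4742 lacking the chromosomal gene, came from one of two independent transformations and grew 4 generations in SC-HIS at 30 °C before ~6.5 generations (~26.5 h) in SC-HIS 1M NaCl at 37 °C. Generation numbers used OD-scaled log2 output/input frequencies from 125 bp paired-end Illumina sequencing, combined across replicates by inverse-variance weighting.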

Variant	yeast fitness (ln)
G1A U2G C46U C66A A69G A70U C71U	-0.385
U2C G6A C27U A43C C46U C66U A70G	-0.0221
U2C G6A C66A A70U C71U	-0.0758
U2C G6A C27U A43C C46U C66U A69G A70G	-0.0296
U2C C27U C66A A70G C71U	-0.157
G1A U2G G6U C66U A70U C71U	-0.351
G1A G6U C27U A43C A69G A70G	-0.536
U2G G6U C46U C66A C71U	-0.0521
G1A U2C C27U A43C C46U C66U A69G A70U C71U	-0.464
G1A G6U A43C C46U A69G C71U	-0.263
G6A C66U A69G A70G C71U	-0.41
G1A U2G C27U A43C C66U A70U	-0.282
G1A U2C C27U A43C C46U C66U A69G A70G	-0.112
G1A G6U C66A A70G C71U	-0.0373
G1A U2C G6A C46U C66U A69G A70U	-0.0207
G1A U2C G6A C46U C66U A69G A70G	-0.0859
G1A U2G G6A C27U C46U C66U A69G A70G C71U	-0.407
U2C G6A C46U C71U	-0.0887
G1A U2G G6A C27U C66A A70U	-0.129
U2C C27U A69G C71U	-0.102
U2G G6A C46U C66U A69G A70U C71U	-0.385
U2G G6U A43C C66A	-0.122
G1A C27U A43C C46U C66U A69G A70U	-0.4
G1A U2G G6A C27U A43C C46U C66U A70U	-0.226

Variant	yeast fitness (ln)
U2G G6U C27U A69G C71U	-0.286
G1A C46U C66U A69G A70U	-0.162
U2G G6U A43C C66A A69G A70U C71U	-0.355
G6U A70U C71U	-0.14
G1A G6U C27U C46U C66A A70G	-0.233
G1A U2C C27U A43C A69G A70U C71U	-0.345
G6U C66U A69G	-0.527
U2G C46U A70U	-0.00122
G1A G6U C27U A43C C46U A69G A70G	-0.346
A43C C46U C66A C71U	-0.0684
U2G G6U C27U C46U C66A A69G A70G C71U	-0.25
G1A U2G G6U A43C C46U C66U A69G A70U C71U	-0.499
U2C G6A C27U C66A A70U C71U	-0.269
C27U A43C C46U C66U	-0.217
G6U A43C C46U C71U	-0.193
U2C C27U C46U A69G A70U C71U	-0.216
U2G C27U A43C C66U A70U	-0.205
U2G C27U A43C C66U A70G	-0.257
G1A U2G G6A A69G A70U C71U	-0.331
G1A G6U C27U C46U C66A A70G C71U	-0.23
G6U C27U A43C C46U C66U A70U C71U	-0.467
G1A G6A C27U C46U C66A A69G A70G C71U	-0.145
G6A C66U A69G A70U C71U	-0.447
U2C C27U C46U C66A A69G A70U C71U	-0.387

Variant	yeast fitness (ln)
U2G C27U A43C C66A A69G A70G C71U	-0.305
G1A U2C C46U	-0.0408
A43C C46U A70G C71U	-0.168
G1A C27U C46U C66A	-0.151
G1A U2G G6A C46U A70G C71U	-0.245
G6U C46U A70U	-0.161
G1A G6A C27U A43C C46U C66U A70G C71U	-0.338
G1A U2G G6A A69G A70G	-0.333
G1A U2G A43C C46U A70G C71U	-0.342
G6U C27U C46U C66U	-0.209
G6U C27U A43C A69G A70G C71U	-0.49
G1A U2G G6A C27U A43C C46U C66U C71U	-0.29
U2G G6U C27U A43C C46U C66U C71U	-0.356
G6U C27U A43C C46U C66A A69G	-0.0652
G1A U2G A43C A70U	-0.33
G1A U2C G6A A43C C46U A70U	-0.034
G6A A70U C71U	-0.14
U2C G6A C27U C66A A69G A70G C71U	-0.0666
G1A U2C C66U A70U	-0.0937
G1A C66A C71U	-0.113
G6U C27U A43C C66A A70U	-0.185
G1A C27U C46U A69G A70U C71U	-0.301
G6A C66A A70U	-0.158
G6A C27U A43C	-0.131

Variant	yeast fitness (ln)
C27U A43C C66A A70U	-0.0654
U2C G6A A43C C46U C66U A69G A70G	-0.00874
G1A G6A C27U C46U C66A A70G	-0.285
U2G G6U C27U C46U C71U	-0.199
G1A U2C C27U C46U C66A A70G C71U	-0.262
G1A C27U A43C C66A A70G	-0.173
G1A G6U C27U C46U C66U A69G A70U C71U	-0.4
C27U C46U C66U A69G C71U	-0.286
G1A U2C C46U A69G A70U C71U	-0.257
G1A U2C G6A A69G A70G C71U	-0.187
G1A U2G C27U A43C C46U A69G C71U	-0.239
G6U C27U C66A A70U	-0.17
G1A G6U C27U A70G C71U	-0.352
C27U C46U C66U A69G A70U C71U	-0.485
G1A C27U A43C A70G C71U	-0.426
U2C C27U A43C C46U A70G C71U	-0.00986
U2G C27U A43C C46U A70U	-0.00371
G1A U2G G6U A43C C66U A70U C71U	-0.237
U2G G6U C46U C66U A70U C71U	-0.643
U2C C27U A43C C66A A70G C71U	-0.111
G1A U2C G6U C46U C66A A69G A70G C71U	-0.0207
G1A G6A C71U	-0.363
G1A U2C A43C C66U A70U C71U	-0.281
U2G G6A C66U A69G C71U	-0.217

Variant	yeast fitness (ln)
U2G G6A C46U C66U A69G A70G C71U	-0.188
G1A U2C C27U A43C C66U A70U C71U	-0.244
G1A U2C C46U C66U A69G A70U	-0.152
G1A U2C G6U A43C C66U A70G C71U	-0.335
G1A G6U C27U A43C C66U A70U C71U	-0.391
U2C G6A	0.0247
G1A G6A A43C C66U A69G A70G	-0.253
G1A G6A A69G A70G	-0.104
G1A U2G G6U C27U C46U C66U A70U C71U	-0.334
G1A U2G C27U A43C A69G A70U	-0.281
U2C G6A C27U A70G	-0.167
U2C G6A C46U C66U A69G A70G C71U	-0.00401
U2C C46U C66U A70G C71U	-0.00524
G1A U2C C46U A70G C71U	0.000912
G1A G6U C27U A43C A70G	-0.439
G1A C27U C46U C66U A70G	-0.157
G1A C27U A69G A70G	-0.215
U2C C27U C46U C66U A70G	-0.04
G6U A43C C71U	-0.253
G6A C27U A43C C46U C66A A69G A70U	-0.28
G1A G6U A43C C66U A70G	-0.339
G1A U2C G6A A70G	-0.0946
G1A C27U A43C C46U C66A A69G A70G	-0.189
G1A U2C G6A C27U A43C C46U A69G A70G	-0.225

Variant	yeast fitness (ln)
G1A U2G G6A A43C C66U A69G A70G C71U	-0.612
U2C C66A A70G C71U	-0.196
G1A G6A C66U A69G C71U	-0.0291
G1A U2G G6A C27U A43C C66U	-0.348
U2C G6A C27U C66U	-0.217
G1A A43C A69G A70G	-0.11
G1A G6U C27U C66U A70U	-0.274
G1A U2G G6U C66A A70U	-0.329
G1A U2G A43C C66U A69G A70U C71U	-0.472
G1A G6U C27U C46U C66U A70G C71U	-0.302
G1A U2C G6U A43C C46U C66U A70U C71U	-0.235
U2C G6A C27U A43C C46U C66A A69G A70G C71U	-0.19
U2C A43C C46U C66U A69G A70G C71U	-0.315
C27U A43C C46U C66A A70U	-0.0585
G1A A43C C46U A69G C71U	-0.0151
G1A U2C G6A C27U C46U A70G C71U	-0.0986
U2G C27U A43C A70U	-0.0184
U2G C27U C46U C66U A70U C71U	-0.308
G1A G6U C27U A43C C66U A69G A70G C71U	-0.497
G6U C66U A70G C71U	-0.168
U2C G6U A43C C46U C66U A69G C71U	-0.347
C27U A43C C46U C66A A69G A70G C71U	-0.122
G1A U2G G6U A70U	-0.166
U2G G6A A43C A70G C71U	-0.18

Variant	yeast fitness (ln)
G6U A43C C46U C66A	-0.00135
G1A G6U C66A A69G A70U	-0.0798
U2C G6A C66U A69G A70G C71U	-0.0248
U2C C27U C46U A69G C71U	-0.104
U2C C27U C66A C71U	-0.146
U2G C27U A43C C46U C66A A69G A70U C71U	-0.498
G6A C66U A69G A70G	-0.0412
G6U A43C C66U	-0.23
U2G A70G C71U	-0.268
G1A U2G G6A C27U A43C C46U C66A A70G C71U	-0.478
U2G G6A C27U A43C C46U C66U A69G	-0.415
U2G G6U A43C C46U C66U A70G	-0.185
G1A U2C A43C C46U A70U	-0.0817
U2C G6U C27U C46U C66U A69G A70U	-0.218
G6A C46U A70G C71U	-0.145
G1A U2G A43C C46U C66A A70G	-0.26
G1A G6A A43C C46U A69G A70G	-0.251
G1A U2G G6A C66U A69G A70U	-0.334
U2G C46U C66A A69G C71U	-0.191
G1A U2C G6U C27U A43C C66A A69G A70G C71U	-0.272
U2C C27U C66U A69G A70U C71U	-0.453
U2G G6U C27U C46U C66U	-0.147
G1A U2G C27U A43C C66U A70U C71U	-0.382

— the RNAGym collection of RNA variant scans (doi:10.1038/s41586-018-0170-7)
